Reference: ChEMBL document CHEMBL4041524, “Synthesis and Characterization of a Novel γ-Aminobutyric Acid Type A (GABAA) Receptor Ligand That Combines Outstanding Metabolic Stability, Pharmacokinetics, and Anxiolytic Efficacy” (J Med Chem, 2016)

What was measured:
[1] = molecular target: GABA-A receptor; alpha-1/beta-3/gamma-2 (Homo sapiens) (UniProt P14867+P18507+P28472); experiment: Modulation of recombinant GABA alpha1beta3gamma2 receptor (unknown origin) expressed in Xenopus laevis oocytes assessed as change in GABA-induced EC(3 to 6) current at 10 uM by two-electrode voltage clamp assay; type: cell-based
Procedure, shortened: (§1)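 Xenopus laevis oocytes expressing α1, α2, α3 or α5 β3γ2 GABAARs were recorded by two-electrode voltage clamp. Modulation of the GABA EC3-6 current (taken as 100%) was tested at 100 nM, 1 μM and 10 μM in the same cells. Values are mean ± SEM, n = 3–4.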

[2] = molecular target: T1, GABA-A receptor; alpha-3/beta-3/gamma-2 (Homo sapiens, UniProt P18507+P28472+P34903); experiment: Binding affinity to human GABAA alpha3beta3gamma2 receptor expressed in HEK293 cells assessed as GABA-induced membrane potential change preincubated for 3 mins followed by addition of GABA measured after 3 mins by FLIPR assay; type: cell-based
T1 sequence (P18507 whole entry): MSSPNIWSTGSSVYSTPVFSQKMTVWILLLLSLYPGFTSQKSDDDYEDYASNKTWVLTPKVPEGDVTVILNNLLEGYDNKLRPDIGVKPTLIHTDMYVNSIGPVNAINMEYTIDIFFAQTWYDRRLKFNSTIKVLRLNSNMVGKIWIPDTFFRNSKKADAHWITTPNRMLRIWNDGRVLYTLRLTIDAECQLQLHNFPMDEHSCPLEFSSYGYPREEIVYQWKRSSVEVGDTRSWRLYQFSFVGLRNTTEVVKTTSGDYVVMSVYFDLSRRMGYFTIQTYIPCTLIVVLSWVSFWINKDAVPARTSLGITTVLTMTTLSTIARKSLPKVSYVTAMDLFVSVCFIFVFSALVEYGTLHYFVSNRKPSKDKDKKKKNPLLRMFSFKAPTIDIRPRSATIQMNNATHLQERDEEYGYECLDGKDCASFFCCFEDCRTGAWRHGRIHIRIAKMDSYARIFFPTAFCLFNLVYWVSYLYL
T1 sequence (P28472 whole entry): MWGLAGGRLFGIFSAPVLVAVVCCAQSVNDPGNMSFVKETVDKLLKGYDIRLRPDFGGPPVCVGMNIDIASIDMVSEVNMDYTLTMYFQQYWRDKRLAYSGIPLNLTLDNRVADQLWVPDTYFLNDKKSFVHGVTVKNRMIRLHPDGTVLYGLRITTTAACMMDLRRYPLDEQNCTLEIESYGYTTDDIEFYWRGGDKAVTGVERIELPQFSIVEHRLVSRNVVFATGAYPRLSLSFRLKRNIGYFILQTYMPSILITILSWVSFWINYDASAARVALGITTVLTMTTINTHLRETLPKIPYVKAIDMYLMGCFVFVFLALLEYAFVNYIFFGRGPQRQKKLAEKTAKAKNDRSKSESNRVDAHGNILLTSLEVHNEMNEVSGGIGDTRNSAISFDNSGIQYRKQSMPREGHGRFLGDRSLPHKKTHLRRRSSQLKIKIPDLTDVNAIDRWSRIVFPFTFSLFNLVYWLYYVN
T1 sequence (P34903 whole entry): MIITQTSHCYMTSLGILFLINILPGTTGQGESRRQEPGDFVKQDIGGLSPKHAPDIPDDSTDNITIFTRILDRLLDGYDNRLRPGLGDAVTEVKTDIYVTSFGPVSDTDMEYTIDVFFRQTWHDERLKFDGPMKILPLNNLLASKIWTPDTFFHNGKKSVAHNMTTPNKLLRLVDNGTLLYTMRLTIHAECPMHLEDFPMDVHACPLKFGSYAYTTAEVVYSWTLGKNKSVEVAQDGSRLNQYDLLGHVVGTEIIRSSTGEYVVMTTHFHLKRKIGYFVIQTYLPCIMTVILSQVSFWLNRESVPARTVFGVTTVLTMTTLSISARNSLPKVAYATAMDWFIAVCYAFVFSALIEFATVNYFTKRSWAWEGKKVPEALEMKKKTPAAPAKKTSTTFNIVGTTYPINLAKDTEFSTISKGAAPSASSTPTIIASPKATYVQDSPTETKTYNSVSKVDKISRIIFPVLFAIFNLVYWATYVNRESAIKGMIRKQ
Procedure, shortened: (§2)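 Stably transfected HEK293T cells expressing α1β3γ2 (n = 2) or α3β3γ2 (n = 1) GABAARs. Membrane potential was read as fluorescence changes on a FLIPR Tetra, and EC50 was derived.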

[3] = molecular target: T2, GABA-A receptor; alpha-1/beta-3/gamma-2 (Homo sapiens, UniProt P14867+P18507+P28472); experiment: Modulation of recombinant human GABA alpha1beta3gamma2 receptor expressed in HEK293 cells assessed as change in GABA-induced current at -80 mV holding potential preincubated for 3 mins followed by co-administration of GABA by electrophysiology method; type: cell-based
T2 sequence (P14867 whole entry): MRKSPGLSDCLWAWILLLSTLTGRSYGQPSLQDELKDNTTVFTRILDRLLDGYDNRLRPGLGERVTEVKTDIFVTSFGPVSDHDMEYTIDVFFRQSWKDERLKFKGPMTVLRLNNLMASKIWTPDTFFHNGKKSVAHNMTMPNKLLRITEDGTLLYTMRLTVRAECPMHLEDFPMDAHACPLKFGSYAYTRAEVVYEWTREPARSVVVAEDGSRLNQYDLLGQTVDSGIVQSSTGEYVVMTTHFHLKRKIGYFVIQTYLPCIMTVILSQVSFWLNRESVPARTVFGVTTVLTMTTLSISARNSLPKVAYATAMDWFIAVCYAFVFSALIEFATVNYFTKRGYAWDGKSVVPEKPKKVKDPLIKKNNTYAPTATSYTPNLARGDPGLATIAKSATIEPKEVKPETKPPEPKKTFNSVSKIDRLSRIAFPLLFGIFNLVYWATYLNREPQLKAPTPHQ
T2 sequence (P18507 whole entry): T1 sequence (P18507 whole entry)
T2 sequence (P28472 whole entry): T1 sequence (P28472 whole entry)

[4] = molecular target: T2, GABA-A receptor; alpha-1/beta-3/gamma-2; experiment: Binding affinity to human GABAA alpha1beta3gamma2 receptor expressed in HEK293 cells assessed as GABA-induced membrane potential change preincubated for 3 mins followed by addition of GABA measured after 3 mins by FLIPR assay; type: cell-based; procedure, shortened: as §2
[5] = molecular target: GABA-A receptor; alpha-5/beta-3/gamma-2 (Homo sapiens) (UniProt P18507+P28472+P31644); experiment: Modulation of recombinant GABA alpha5beta3gamma2 receptor (unknown origin) expressed in Xenopus laevis oocytes assessed as change in GABA-induced EC(3 to 6) current by two-electrode voltage clamp assay; type: cell-based; procedure, shortened: as §1
[6] = system: Mus musculus; experiment: Toxicity in Swiss mouse assessed as change in motor coordination by measuring number of falls from the rotating rod at 30 mg/kg, ip administered 30 mins prior to testing measured for 2 mins by rotarod test relative to control; type: organism-based; details: in vivo
Procedure, shortened: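 The same mice used for marble burying were placed on a rotarod at 4 r.p.m. for 2 min. No fall was scored success, one fall partial, and two falls failure.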

[7] = AUC in femoral artery/vein cannulated Sprague-Dawley rat at 10 mg/kg, ip administered […] as single dose by LC-MS/MS analysis; type: ADME, organism-based; details: in vivo
Procedure, shortened: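 Male Sprague-Dawley rats (n = 3 per time point) were dosed 1 mg/kg i.v. or 10 mg/kg i.p. Plasma concentrations were measured at set time points. Clearance, Vdss and T½ came from the i.v. arm, and AUC, Cmax and Tmax from the i.p. arm.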

## C#Cc1ccc2c(c1)C(c1ccccn1)=NCc1c(-c3cnco3)ncn1-2
[1]
  Activity: 232%
[2]
  EC50: 937 nM
[3]
  EC50: 489 nM
[4]
  EC50: > 20000 nM
[5]
  Activity: Dose-dependent effect
[6]
  Activity: Non-Toxic
[7]
  AUC: 16.5 µM·h
